Reference: ChEMBL document CHEMBL1155146, “Diphenyl furans and aza analogs: effects of structural modification on in vitro activity, DNA binding, and accumulation and distribution in trypanosomes” (Antimicrob Agents Chemother, 2007)

Experiments:
[1] = system: Trypanosoma brucei brucei; assay: Antitrypanosomal activity against Trypanosoma brucei brucei S427 after 72 hrs; assay type: functional, organism-based; details: S427, 72 h
[2] = Binding affinity to poly(dA).poly(dT) assessed as increase in melting temperature
In short: (§1)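 UV thermal melting in MES buffer (0.01 M MES, 0.1 M NaCl, 0.001 M EDTA, pH 6.2), heated at 0.5°C/min. Oligomer duplex at 1 x 10^-6 M duplex with 1:1 compound:duplex. Poly(dA)·poly(dT) at 5 x 10^-5 M base pairs with 0.6 compound:bp. Tm taken from the first-derivative maximum of absorbance vs temperature. ΔTm = Tm(complex) − Tm(DNA).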

[3] = system: Trypanosoma brucei rhodesiense; assay: Antitrypanosomal activity against Trypanosoma brucei rhodesiense STIB900 after 72 hrs; assay type: functional, organism-based; details: STIB900, 72 h
[4] = Binding affinity at d(CGCGAATTCGCG) synthetic oligomer duplex assessed as increase in melting temperature; in short: as §1
[5] = system: Trypanosoma brucei brucei; assay: Drug level in Trypanosoma brucei brucei S427 at 7.5 uM after 8 hrs; assay type: ADME, organism-based
In short: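 About 10^6 trypanosomes incubated with 7.5 µM diamidine for 1 to 8 h. Intracellular concentration measured by HPLC (fluorescence detection at excitation/emission maxima, formate buffer/acetonitrile gradient, reversed-phase column) or LC/MS. Reported as mean ± standard error.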

[6] = system: Trypanosoma brucei brucei; assay: Drug level in Trypanosoma brucei brucei S427 at 7.5 uM after 24 hrs; assay type: ADME, organism-based

Structure (SMILES)	IC50 [1] [nM]	ΔTm [2] [°C]	IC50 [3] [nM]	ΔTm [4] [°C]	Drug uptake [5] [mM]	Drug uptake [6] [mM]
N=C(N)c1ccc(-c2ccc(-c3ccc(C(=N)N)nc3)o2)cc1	3.3	23.3	2.1	10.4	9.3	–
N=C(N)c1ccc(-c2ccc(-c3ccc(C(=N)N)cn3)o2)cc1	3.4	20	–	11.2	1	3
N=C(N)c1ccc(-c2coc(-c3ccc(C(=N)N)cc3)c2)cc1	2.1	17.1	1.7	10.4	30	–
N=C(NC1CCCC1)c1ccc(-c2ccc(-c3ccc(C(=N)NC4CCCC4)cc3)o2)cc1	100	27	60	16	30	–
Cc1cc(C(=N)N)ccc1-c1ccc(-c2ccc(C(=N)N)cn2)o1	10	16.7	9.7	10.6	–	–
N=C(N)c1ccc(-c2ccc(-c3ccc(C(=N)N)cn3)o2)nc1	13	16	19	8.4	–	–
c1cc(-c2ccc(-c3ccc(C4=NCCCN4)cc3)o2)ccc1C1=NCCCN1	260	27	33	15.1	–	–
N=C(N)c1ccc(-c2ccc(-c3ccc(C(=N)N)cc3F)o2)c(F)c1	14.8	15.2	8	8.2	–	–
N=C(NC1CCCCC1)c1ccc(-c2ccc(-c3ccc(C(=N)NC4CCCCC4)cc3)o2)cc1	121	27	68	16.8	30	–
N=C(N)c1ccc(-c2ccc(-c3ccc(C(=N)N)cc3O)o2)nc1	32	16.4	32	10.4	–	–
c1cc(-c2ccc(-c3ccc(C4=NCCN4)cc3)o2)ccc1C1=NCCN1	251	19.3	245	11	–	–
N=C(N)c1ccc(-c2ccc(-c3ccc(C(=N)N)cc3)o2)cc1 [FURAMIDINE]	7	26.2	–	8.9	4.5	12
N=C(N)c1ccc(Cc2ccc(-c3ccc(C(=N)N)cn3)o2)cc1	314	3.1	147	0.4	–	–
